In ChEMBL document CHEMBL1126160, “Synthesis and structure-activity relationships of 7-diazabicycloalkylquinolones, including danofloxacin, a new quinolone antibacterial agent for veterinary medicine” (J Med Chem, 1992):
In brackets after ≈: the same amount, converted by molar mass.

Legend:
[1] = system: Pasteurella multocida; assay: In vitro antibacterial activity against aerobically grown Pasteurella multocida (59A006); assay type: functional
How it was run: (§1)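 Agar dilution MICs. Aerobic strains were tested on brain heart infusion agar and incubated aerobically at 37 °C for 18–20 h.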

[2] = system: Phocaeicola vulgatus; assay: In vitro antibacterial activity against anaerobically grown Bacteroides vulgatus (78D029); assay type: functional
How it was run: (§2)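 Agar dilution MICs. Anaerobic strains were tested on tryptose agar with 5% bovine blood and incubated 48 h at 39 °C in an anaerobe chamber under N2/CO2/H2 (80:10:10).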

[3] = system: Salmonella enterica; assay: In vitro antibacterial activity against aerobically grown Salmonella choleraesuis (58B015); assay type: functional
[4] = system: Escherichia coli; assay: In vitro antibacterial activity against aerobically grown Escherichia coli (51A538); assay type: functional; how it was run: as §1
[5] = system: Actinobacillus pleuropneumoniae; assay: In vitro antibacterial activity against anaerobically grown Actinobacillus pleuropneumoniae ([…]); assay type: functional; how it was run: as §2
[6] = system: Clostridium perfringens; assay: microbe, parasite or virus in culture; assay type: functional
[7] = system: Trueperella pyogenes; assay: In vitro antibacterial activity against anaerobically grown Actinomyces pyogenes (14D002); assay type: functional; how it was run: as §2
[8] = system: Staphylococcus aureus; assay: In vitro antibacterial activity against aerobically grown Staphylococcus aureus (54B004); assay type: functional; how it was run: as §1
[9] = system: Escherichia coli; assay: The Escherichia coli DNA cleavage endpoint value which is the minimum amount of compound required (micro g/mL) to induce detectable cleavage of supercoiled pBR322 substrate to the linear form (gyrase); assay type: functional
How it was run: (§3)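 DNA gyrase A and B subunits were purified from E. coli overproducers. About 2 units of holoenzyme were incubated with pBR322 in Tris-HCl pH 7.5 containing MgCl2, spermidine, DTT, 0.2 mM ATP, BSA and tRNA. Drug was added as 2-fold serial dilutions, and reactions ran for 60 min at 25 °C. Reactions were stopped with SDS and proteinase K, then run on agarose and stained with ethidium. The endpoint was the lowest concentration giving detectable linear DNA.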

[10] = In vitro evaluation for antibacterial activity against anaerobically grown Treponema hyodysenteriae (94A007); assay type: functional; details: Brachyspira hyodysenteriae
[11] = system: Bordetella bronchiseptica; assay: In vitro antibacterial activity against aerobically grown Bordetella bronchiseptica (73A009); assay type: functional; how it was run: as §1
[12] = system: Escherichia coli; assay: In vivo protective dose was evaluated against Escherichia coli (51A266) in mouse(sc); assay type: functional; details: read-out: PD50
How it was run: (§4)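 Female CF-1 mice (15 g), groups of 10, challenged ip with 0.5 mL bacterial suspension (P. multocida 59A006 or E. coli 51A266 at 3.0 × 10^8 cfu/mL; S. choleraesuis 58B010 at 8.5 × 10^2 cfu/mL). Drug given sc or po at 30 min, 4 h and 24 h after challenge; survival recorded at 96 h; PD50 by probit analysis.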

[13] = In vitro antibacterial activity against Aerobically grown Pasteurella haemolytica (59B018); assay type: functional; details: Mannheimia haemolytica; how it was run: as §1
[14] = system: Escherichia coli; assay: Escherichia coli DNA cleavage endpoint value which is the minimum amount required (in micro g/mL) to induce detectable cleavage of supercoiled pBR322 substrate to linear form (gyrase); assay type: functional; details: read-out: MIC; how it was run: as §3
[15] = system: Pasteurella multocida; assay: In vitro antibacterial activity against Aerobically grown Pasteurella multocida (59A006); assay type: functional; how it was run: as §1
[16] = system: Salmonella enterica; assay: In vitro antibacterial activity against Aerobically grown Salmonella choleraesuis (58B015); assay type: functional
[17] = system: Pasteurella multocida; assay: In vivo protective dose was evaluated against Pasteurella multocida (59A006) in mouse(sc); assay type: functional; details: read-out: PD50; how it was run: as §4
[18] = system: Pasteurella multocida; assay: In vivo protective dose was evaluated Pasteurella multocida (59A006) in mouse(sc); assay type: functional; details: read-out: PD50; how it was run: as §4
[19] = system: Mannheimia haemolytica; assay: Compound was evaluated for minimum against Pasteurella haemolytica intramuscular dose administration; assay type: functional; details: im, read-out: MED
How it was run: (§5)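 Calf and swine respiratory disease models. Calves received acetic acid intratracheally on the day before and on day 0, then an endotracheal challenge with P. haemolytica B280PA, about 5 × 10^8 cfu/mL. They were dosed im with a 2.5% or 5% solution in sterile water on days 0 and 1 (SID × 2). Pigs weighing 8.5–12.5 kg were challenged intranasally with A. pleuropneumoniae B316HM, 10^9 cfu/mL. They were dosed once within 1 h, either im (1% or 2.5% solution) or by gavage (0.5% solution). MED was the lowest dose giving significant reduction of lung pathology.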

[20] = system: Actinobacillus pleuropneumoniae; assay: Compound was evaluated for minimum effective dose against Actinobacillus pleuropneumonia peroral dose administration; assay type: functional; details: po, read-out: MED; how it was run: as §5
[21] = system: Pasteurella multocida; assay: In vivo protective dose was evaluated Pasteurella multocida (59A006) in mouse(po); assay type: functional; details: read-out: PD50; how it was run: as §4
[22] = system: Actinobacillus pleuropneumoniae; assay: Compound was evaluated for minimum against Actinobacillus pleuropneumoniae intramuscular dose administration; details: im, read-out: MED
[23] = system: Actinobacillus pleuropneumoniae; assay: Compound was evaluated for minimum effective dose against Actinobacillus pleuropneumonia, intramuscular dose administration; details: im, read-out: MED
[24] = system: Actinobacillus pleuropneumoniae; assay: Compound was evaluated for minimum effective dose against Actinobacillus pleuropneumonia, peroral dose administration; assay type: functional; details: po, read-out: MED
How it was run: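 Cross-bred swine, 8.5–12.5 kg; intranasal challenge with A. pleuropneumoniae strain B316HM, grown overnight on enriched BHI agar at 37 °C in 5–10% CO2 and standardized by OD to 10^9 cfu/mL, three 1-mL increments per nostril. Single treatment (SID × 1): im 1% or 2.5% solution in sterile water into ham within 1 h of challenge, or oral gavage of 0.5% solution in sterile water.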

[25] = system: Escherichia coli; assay: In vivo protective dose was evaluated against Escherichia coli (51A266) in mouse(po); assay type: functional; details: read-out: PD50; how it was run: as §4
[26] = compound was evaluated for aqueous solubility at pH 7.2; assay type: physicochemical; details: buffer
How it was run: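 Excess solid (~5 mg) shaken in 3 mL 0.05 M phosphate buffer pH 7.2 at 23 ± 1 °C in duplicate vials up to 3 days, pH readjusted to 7.2 after each sampling; filtered (0.45 nylon) samples analysed by HPLC.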

[27] = system: Pasteurella multocida; assay: In vivo protective dose was evaluated against Pasteurella multocida (59A006) in mouse(po); assay type: functional; details: read-out: PD50; how it was run: as §4
[28] = system: Mannheimia haemolytica; assay: Compound was evaluated for minimum effective dose against Pasteurella haemolytica, intramuscular dose administration; assay type: functional; details: im, read-out: MED
How it was run: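 Calves acid-treated intratracheally with 0.6 mL 8% acetic acid at 24 h and 4 h before endotracheal challenge with 50 mL P. haemolytica B280PA (~5 × 10^8 cfu/mL). im dosing of 2.5% or 5% solution in sterile water, day 0 and day 1 (SID × 2). Clinical signs and temperature recorded days 0–5; lungs scored and cultured. MED = lowest dose giving significant (65%) reduction of lung pathology.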

[29] = system: Actinobacillus pleuropneumoniae; assay: Dose was evaluated for minimum effective dose actinobacillus pleuropneumonia, intramuscular dose administration; details: im, read-out: MED
[30] = system: Salmonella enterica; assay: In vivo protective dose was evaluated against Salmonella choleraesuis (58B010) in mouse(po); assay type: functional; details: read-out: PD50; how it was run: as §4
[31] = system: Mannheimia haemolytica; assay: Dose was evaluated for minimum effective dose Pasteurella haemolytica, intramuscular dose administration; assay type: functional; details: im, read-out: MED; how it was run: as §5
[32] = system: Actinobacillus pleuropneumoniae; assay: Compound was evaluated for minimum effective dose Actinobacillus pleuropneumonia, peroral dose administration; assay type: functional; details: po, read-out: MED; how it was run: as §5
[33] = Compound was evaluated for aqueous solubility at pH 7.2; details: buffer

Structure (SMILES)	MIC [1]	MIC [2]	MIC [3]	MIC [4]	MIC [5]	MIC [6]	MIC [7]	MIC [8]	MIC [10]	MIC [11]	ED50 [12]	MIC [13]	minimum concentration inducing gyrase-mediated DNA cleavage [14]	ED50 [17]	ED50 [25]	ED50 [27]	further results
CN1C[C@@H]2C[C@H]1CN2c1c(F)cc2c(=O)c(C(=O)O)cn(C3CC3)c2c1Cl	< 0.05 µg/mL	0.78 µg/mL (≈ 1.99 µM)	< 0.05 µg/mL	< 0.05 µg/mL	< 0.05 µg/mL	0.2 µg/mL (≈ 0.51 µM)	0.39 µg/mL (≈ 0.995 µM)	0.1 µg/mL (≈ 0.255 µM)	6.25 µg/mL (≈ 16 µM)	0.39 µg/mL (≈ 0.995 µM)	–	–	–	–	–	–	MIC [9]: 0.19 µg/mL (≈ 0.485 µM)
CCn1cc(C(=O)O)c(=O)c2cc(F)c(N3C[C@@H]4C[C@H]3CN4C)cc21	–	> 3.13 µg/mL	–	0.2 µg/mL (≈ 0.579 µM)	0.78 µg/mL (≈ 2.26 µM)	0.2 µg/mL (≈ 0.579 µM)	> 3.13 µg/mL	0.39 µg/mL (≈ 1.13 µM)	1.56 µg/mL (≈ 4.52 µM)	1.56 µg/mL (≈ 4.52 µM)	1.45 mg/kg	0.39 µg/mL (≈ 1.13 µM)	3.12 µg/mL	1.35 mg/kg	–	–	MIC [15]: 0.1 µg/mL (≈ 0.29 µM); MIC [16]: 0.39 µg/mL (≈ 1.13 µM)
CCn1cc(C(=O)O)c(=O)c2cc(F)c(N3C[C@H]4CC[C@@H](C3)N4C)cc21	0.2 µg/mL (≈ 0.556 µM)	> 3.13 µg/mL	0.78 µg/mL (≈ 2.17 µM)	0.78 µg/mL (≈ 2.17 µM)	0.78 µg/mL (≈ 2.17 µM)	0.39 µg/mL (≈ 1.09 µM)	> 3.13 µg/mL	0.2 µg/mL (≈ 0.556 µM)	3.13 µg/mL (≈ 8.71 µM)	> 1.56 µg/mL	2.23 mg/kg	0.39 µg/mL (≈ 1.09 µM)	3.12 µg/mL	–	–	–	ED50 [18]: 1.31 mg/kg; minimal effective dose [19]: 1.2 mg/kg; minimal effective dose [20]: 5 mg/kg; ED50 [21]: 2.21 mg/kg; minimal effective dose [22]: 0.6 mg/kg
CCn1cc(C(=O)O)c(=O)c2cc(F)c(N3CCN4CCC3CC4)cc21 [BINFLOXACIN]	0.05 µg/mL (≈ 0.139 µM)	> 3.13 µg/mL	0.2 µg/mL (≈ 0.556 µM)	0.2 µg/mL (≈ 0.556 µM)	0.05 µg/mL (≈ 0.139 µM)	0.1 µg/mL (≈ 0.278 µM)	3.13 µg/mL (≈ 8.71 µM)	0.39 µg/mL (≈ 1.09 µM)	1.56 µg/mL (≈ 4.34 µM)	1.56 µg/mL (≈ 4.34 µM)	1.1 mg/kg	0.1 µg/mL (≈ 0.278 µM)	1.56 µg/mL	0.63 mg/kg	10.2 mg/kg	1.9 mg/kg	minimal effective dose [23]: 0.3 mg/kg; minimal effective dose [24]: 2.5 mg/kg; solubility [26]: 49 µg/mL (≈ 136 µM); minimal effective dose [28]: 0.3 mg/kg
CN1C[C@@H]2C[C@H]1CN2c1cc2c(cc1F)c(=O)c(C(=O)O)cn2C1CC1 [DANOFLOXACIN]	0.01 µg/mL (≈ 0.028 µM)	3.13 µg/mL (≈ 8.76 µM)	0.05 µg/mL (≈ 0.14 µM)	0.05 µg/mL (≈ 0.14 µM)	0.05 µg/mL (≈ 0.14 µM)	0.2 µg/mL (≈ 0.56 µM)	> 3.13 µg/mL	0.39 µg/mL (≈ 1.09 µM)	0.39 µg/mL (≈ 1.09 µM)	0.78 µg/mL (≈ 2.18 µM)	–	0.05 µg/mL (≈ 0.14 µM)	0.78 µg/mL	–	0.4 mg/kg	0.31 mg/kg	minimal effective dose [29]: 0.15 mg/kg; ED50 [30]: 1.12 mg/kg; minimal effective dose [31]: 0.15 mg/kg; minimal effective dose [32]: 0.6 mg/kg
CCn1cc(C(=O)O)c(=O)c2cc(F)c(N3CCNCC3)cc21 [NORFLOXACIN]	0.05 µg/mL (≈ 0.157 µM)	25 µg/mL (≈ 78.3 µM)	0.1 µg/mL (≈ 0.313 µM)	0.1 µg/mL (≈ 0.313 µM)	< 0.05 µg/mL	0.39 µg/mL (≈ 1.22 µM)	12.5 µg/mL (≈ 39.1 µM)	3.13 µg/mL (≈ 9.8 µM)	6.25 µg/mL (≈ 19.6 µM)	6.25 µg/mL (≈ 19.6 µM)	0.46 mg/kg	0.05 µg/mL (≈ 0.157 µM)	0.78 µg/mL	5.54 mg/kg	8.84 mg/kg	0.63 mg/kg	solubility [33]: 350 µg/mL (≈ 1100 µM)
